Measurements published in ChEMBL document CHEMBL5661976 (Cancer Res, 2007).
Activity calls are given as the source filed them. No cut-off for these calls is given here.

Legend:
NCI-H3255 [1] = experiment: cells; format: functional, cell-based; settings: Homo sapiens, NCI-H3255, 72 h
cells [2] = format: functional, cell-based; settings: Homo sapiens, NCI-H3255GR, 72 h
HCC827 [3] = experiment: cells; format: functional, cell-based; settings: Homo sapiens, HCC827, 72 h
cells [4] = format: functional, cell-based; settings: Homo sapiens, NCI-H820, 72 h
HCC4006 = experiment: cells; format: functional, cell-based; settings: Homo sapiens, HCC4006, 72 h
PC-9 = experiment: cells; format: functional, cell-based; settings: Homo sapiens, PC-9, 72 h
cells [5] = format: functional, cell-based; settings: Homo sapiens, NCI-H1781, 72 h
BaF3 [6] = experiment: cells; format: functional, cell-based; settings: Mus musculus, BaF3, 72 h
BaF3 [7] = experiment: cells; format: functional, cell-based; settings: Mus musculus, BaF3, 72 h; remark: listed apart in the source
BaF3 [8] = experiment: cells; format: functional, cell-based; settings: Mus musculus, BaF3, 72 h; remark: listed apart in the source
BaF3 [9] = experiment: cells; format: functional, cell-based; settings: Mus musculus, BaF3, 72 h; remark: listed apart in the source
BaF3 [10] = experiment: cells; format: functional, cell-based; settings: Mus musculus, BaF3, 72 h; remark: listed apart in the source
BaF3 [11] = experiment: cells; format: functional, cell-based; settings: Mus musculus, BaF3, 72 h; remark: listed apart in the source
BaF3 [12] = experiment: cells; format: functional, cell-based; settings: Mus musculus, BaF3, 72 h; remark: listed apart in the source
BaF3 [13] = experiment: cells; format: functional, cell-based; settings: Mus musculus, BaF3, 72 h; remark: listed apart in the source
BaF3 [14] = experiment: cells; format: functional, cell-based; settings: Mus musculus, BaF3, 72 h; remark: listed apart in the source
BaF3 [15] = experiment: cells; format: functional, cell-based; settings: Mus musculus, BaF3, 72 h; remark: listed apart in the source
BaF3 [16] = experiment: cells; format: functional, cell-based; settings: Mus musculus, BaF3, 72 h; remark: listed apart in the source
BaF3 [17] = experiment: cells; format: functional, cell-based; settings: Mus musculus, BaF3, 72 h; remark: listed apart in the source
BaF3 [18] = experiment: cells; format: functional, cell-based; settings: Mus musculus, BaF3, 72 h; remark: listed apart in the source
BaF3 [19] = experiment: cells; format: functional, cell-based; settings: Mus musculus, BaF3, 72 h; remark: listed apart in the source
NCI-H3255GR = experiment: Induction of apoptosis in human NCI-H3255GR cells assessed as increase in cleavage of PARP at 1 micromol/L incubated for 72 hrs by Western blotting analysis; format: functional, cell-based; settings: dose 1.0 µmol/L
NCI-H3255 [20] = experiment: Induction of apoptosis in human NCI-H3255 cells assessed as increase in cleavage of PARP at 1 micromol/L incubated for 72 hrs by Western blotting analysis; format: functional, cell-based; settings: dose 1.0 µmol/L
[21] = molecular target: Receptor tyrosine-protein kinase erbB-3 (Homo sapiens) (UniProt P21860); experiment: Inhibition of ERBB3 phosphorylation in human HCC827 cells expressing GFP at 1 to 10000 nmol/L incubated for 12 hrs by Western blotting analysis; format: cell-based; settings: dose 1-10000 nmol/L
Sequence of Receptor tyrosine-protein kinase erbB-3 (Homo sapiens) (P21860 whole entry): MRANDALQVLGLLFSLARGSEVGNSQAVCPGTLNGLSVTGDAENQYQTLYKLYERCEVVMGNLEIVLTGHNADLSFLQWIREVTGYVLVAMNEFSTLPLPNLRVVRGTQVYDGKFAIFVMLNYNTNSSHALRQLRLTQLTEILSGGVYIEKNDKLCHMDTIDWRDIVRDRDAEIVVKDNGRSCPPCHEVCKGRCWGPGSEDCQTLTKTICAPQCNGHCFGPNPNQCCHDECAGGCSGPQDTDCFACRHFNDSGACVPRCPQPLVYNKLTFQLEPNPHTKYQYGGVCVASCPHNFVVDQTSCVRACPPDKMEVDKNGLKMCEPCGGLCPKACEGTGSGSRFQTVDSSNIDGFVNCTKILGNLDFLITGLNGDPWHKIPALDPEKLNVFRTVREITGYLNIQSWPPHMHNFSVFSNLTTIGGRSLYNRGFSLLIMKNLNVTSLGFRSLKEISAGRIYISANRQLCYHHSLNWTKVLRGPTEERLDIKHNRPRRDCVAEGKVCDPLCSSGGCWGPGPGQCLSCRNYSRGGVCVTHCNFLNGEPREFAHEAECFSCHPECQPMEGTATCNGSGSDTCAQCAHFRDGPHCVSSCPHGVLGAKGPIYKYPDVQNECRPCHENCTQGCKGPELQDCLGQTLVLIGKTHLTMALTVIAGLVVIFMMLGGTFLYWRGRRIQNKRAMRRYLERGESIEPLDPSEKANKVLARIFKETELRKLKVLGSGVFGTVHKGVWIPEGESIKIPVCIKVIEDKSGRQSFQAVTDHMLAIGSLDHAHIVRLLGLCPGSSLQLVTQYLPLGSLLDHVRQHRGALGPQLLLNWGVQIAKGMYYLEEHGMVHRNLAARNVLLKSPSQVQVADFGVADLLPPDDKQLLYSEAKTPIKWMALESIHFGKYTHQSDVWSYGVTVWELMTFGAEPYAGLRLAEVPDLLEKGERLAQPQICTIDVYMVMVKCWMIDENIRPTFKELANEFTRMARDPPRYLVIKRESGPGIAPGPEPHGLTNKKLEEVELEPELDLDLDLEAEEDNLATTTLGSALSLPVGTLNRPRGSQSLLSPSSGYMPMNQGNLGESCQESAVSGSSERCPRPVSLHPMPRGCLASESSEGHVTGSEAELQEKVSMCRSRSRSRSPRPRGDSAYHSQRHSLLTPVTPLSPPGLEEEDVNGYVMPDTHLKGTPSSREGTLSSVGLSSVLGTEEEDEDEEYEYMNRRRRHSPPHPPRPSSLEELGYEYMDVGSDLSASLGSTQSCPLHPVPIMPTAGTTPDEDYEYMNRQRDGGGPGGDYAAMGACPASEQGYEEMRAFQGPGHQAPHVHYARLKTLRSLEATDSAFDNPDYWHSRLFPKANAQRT

NCI-H3255 [22] = experiment: cells; format: functional, cell-based; settings: Homo sapiens, NCI-H3255, 72 h; remark: listed apart in the source
NCI-H3255 [23] = experiment: cells; format: functional, cell-based; settings: Homo sapiens, NCI-H3255, 72 h; remark: listed apart in the source
NCI-H3255 [24] = experiment: cells; format: functional, cell-based; settings: Homo sapiens, NCI-H3255, 72 h; remark: listed apart in the source
NCI-H3255 [25] = experiment: cells; format: functional, cell-based; settings: Homo sapiens, NCI-H3255, 72 h; remark: listed apart in the source
HCC827 [26] = experiment: Antiproliferative activity against human HCC827 cells harboring EGFR Del E746_A750 mutant transfected with GFP assessed as inhibition of cell growth incubated for 72 hrs by MTS assay; format: functional, cell-based; settings: HCC827, 72 h
Method in brief: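 MTS viable-cell assay (bioreduction to soluble formazan, spectrophotometric read) after 72 h drug exposure; cell numbers set empirically.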

HCC827 [27] = experiment: cells; format: functional, cell-based; settings: Homo sapiens, HCC827, 72 h; remark: listed apart in the source
HCC827 [28] = experiment: cells; format: functional, cell-based; settings: Homo sapiens, HCC827, 72 h; remark: listed apart in the source
HCC827 [29] = experiment: cells; format: functional, cell-based; settings: Homo sapiens, HCC827, 72 h; remark: listed apart in the source
HCC827 [30] = experiment: cells; format: functional, cell-based; settings: Homo sapiens, HCC827, 72 h; remark: listed apart in the source
HCC827 [31] = experiment: cells; format: functional, cell-based; settings: Homo sapiens, HCC827, 72 h; remark: listed apart in the source
HCC827 [32] = experiment: Antitumor activity against human HCC827 cells expressing GFP xenografted in nude mouse assessed as inhibition of tumor growth at 10 mg/kg/day, po and measured thrice weekly; format: functional, organism-based
Method in brief: (§1)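 Nu/nu mice under 2% isoflurane/oxygen inoculated s.c. in lower-right flank with 5 × 10^6 HCC827-GFP or HCC827-Del/T790M cells in 0.2 mL PBS; randomized at mean tumor 400 to 500 mm3. Daily oral gavage 10 mg/kg/d; caliper volume = length × width² × 0.52; body weight monitored daily; ended when control tumors reached 2000 mm3.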

HCC827 [33] = experiment: Antitumor activity against human HCC827 cells expressing EGFR Del/T790M mutant xenografted in nude mouse assessed as inhibition of tumor growth at 10 mg/kg/day, po administered for 95 days and measured thrice weekly; format: functional, organism-based; settings: time 95.0 day
Method in brief: as §1

NIH3T3 [34] = experiment: Inhibition of ERBB2 Ins774YVMA mutant (unknown origin) expressed in mouse NIH3T3 cells assessed as inhibition of ERBB2 phosphorylation at 100 to 10000 nmol/L incubated for 6 hrs by Western blotting analysis; format: cell-based; settings: dose 100-10000 nmol/L
NIH3T3 [35] = settings: Mus musculus, dose 1-10000 nmol/L, time 6.25 hrs
NIH3T3 [36] = settings: Mus musculus, dose 1-10000 nmol/L, time 6.25 hrs; remark: listed apart in the source
NIH3T3 [37] = settings: Mus musculus, dose 1-10000 nmol/L, time 6.25 hrs; remark: listed apart in the source
HCC827 [38] = settings: Homo sapiens, dose 1-10000 nmol/L, time 12.0 hrs

IC50 (NCI-H3255 [1]): 7 nM
IC50 (cells [2]): 119 nM
IC50 (HCC827 [3]): 2 nM
IC50 (cells [4]): 930 nM
IC50 (HCC4006): 4 nM
IC50 (PC-9): 2 nM
IC50 (cells [5]): 275 nM
IC50 (BaF3 [6]): < 1 nM
IC50 (BaF3 [7]): 2 nM
IC50 (BaF3 [8]): 1.6 nM
IC50 (BaF3 [9]): 1.9 nM
IC50 (BaF3 [10]): 1.4 nM
IC50 (BaF3 [11]): 2.6 nM
IC50 (BaF3 [12]): 230 nM
IC50 (BaF3 [13]): 1.2 nM
IC50 (BaF3 [14]): 140 nM
IC50 (BaF3 [15]): 330 nM
IC50 (BaF3 [16]): 240 nM
IC50 (BaF3 [17]): 160 nM
IC50 (BaF3 [18]): 270 nM
IC50 (BaF3 [19]): 300 nM
inhibition [21]: Active
IC50 (NCI-H3255 [22]): 7 nM
IC50 (NCI-H3255 [23]): 137 nM
IC50 (NCI-H3255 [24]): 1620 nM
IC50 (NCI-H3255 [25]): 1570 nM
IC50 (HCC827 [26]): 2 nM
IC50 (HCC827 [27]): 3 nM
IC50 (HCC827 [28]): 14 nM
IC50 (HCC827 [29]): 61 nM
IC50 (HCC827 [30]): 2 nM
IC50 (HCC827 [31]): 83 nM
Structure (SMILES): COc1cc2ncnc(Nc3ccc(F)c(Cl)c3)c2cc1NC(=O)/C=C/CN1CCCCC1 [DACOMITINIB ANHYDROUS]
Activity (NCI-H3255GR): Active
Activity (NCI-H3255 [20]): Active
Activity (HCC827 [32]): Active
Activity (HCC827 [33]): Active
inhibition (NIH3T3 [34]): Active
inhibition (NIH3T3 [35]): Active
inhibition (NIH3T3 [36]): Active
inhibition (NIH3T3 [37]): Active
inhibition (HCC827 [38]): Active
